SR-BI DiI inh – blocks mouse SR-BI lipid uptake from DiI-HDL. Q61009. ldlA[mSR-BI] CHO cells, DiI-HDL uptake fluorescence, 3 h. inhibition, % at 12.5 µM. 320,000 tested, 0.96% active. AID 488896;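 active = mean replicate inhibition of at least 70% and a set share of replicates each scoring 70 or more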;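 also: 0% = median of neutral control wells and 100% = median of positive control wells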
Target sequence (Q61009 whole entry, looked up): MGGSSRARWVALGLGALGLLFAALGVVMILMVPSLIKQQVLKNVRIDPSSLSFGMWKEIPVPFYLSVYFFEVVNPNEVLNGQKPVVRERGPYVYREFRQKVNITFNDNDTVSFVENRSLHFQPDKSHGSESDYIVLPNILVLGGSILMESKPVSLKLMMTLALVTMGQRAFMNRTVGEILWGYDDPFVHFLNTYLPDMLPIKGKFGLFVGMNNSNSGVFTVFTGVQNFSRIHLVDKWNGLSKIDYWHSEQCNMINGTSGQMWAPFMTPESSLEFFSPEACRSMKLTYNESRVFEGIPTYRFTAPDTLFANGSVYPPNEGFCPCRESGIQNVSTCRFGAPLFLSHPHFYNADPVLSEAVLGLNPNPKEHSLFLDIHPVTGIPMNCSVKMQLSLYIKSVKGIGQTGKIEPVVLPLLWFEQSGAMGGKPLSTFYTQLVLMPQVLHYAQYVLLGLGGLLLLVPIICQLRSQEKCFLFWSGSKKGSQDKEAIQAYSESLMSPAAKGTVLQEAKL
SMARCA2 activ – increases SMARCA2 function in MMTV reporter cells; MG213 cells, MMTV-luciferase reporter, dexamethasone, overnight; 370,000 tested, 1% active; AID 652017; activation, % at 9.1 µM; in the data active = activation above about 7.8%;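 also: 0% = vehicle wells and 100% = reference activator wells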
Hep lipid drop – modulators of hepatic lipid droplet formation | AML12 mouse hepatocytes, oleate lipid droplets, BODIPY imaging | inhibition, % at 6.5 µM | 240,000 tested, 0.4% active | AID 1656;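 active = lipid droplet intensity inhibited by at least 50%, with more than 500 cells counted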
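System: AML12 hepatocytes (mouse). Probe or stimulus: oleic acid at 100 µM to induce lipid droplet formation. Times: overnight treatment with compound plus oleate. Detection: Image-based BODIPY and DAPI two-channel analysis. Evaluation: percent inhibition of filter-corrected integrated lipid droplet intensity per well.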
SR-BI uptake up – activators of SR-BI mediated HDL lipid uptake; 320,000 tested, 0.096% active; CHO ldlA[mSR-BI] cells, DiI-HDL uptake fluorescence, 3 h; 100 = double the neutral-control signal; AID 504775; activation, % at 12.5 µM;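 active = mean replicate activation of at least 60% and every replicate at or above 60%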;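 also: 0% = median plate neutral-control signal and 100% = twice that signal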
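Material: SR-BI-overexpressing, LDLR-lacking CHO cells | Dosing: Single compound concentration, delivered by pin transfer | Probe or stimulus: Labelled HDL, 10 µg/mL | Signal: Bottom-read cell fluorescence after medium removal, ex 550/em 595 nm | Schedule: 3 h, 37 °C | Evaluation: HDL uptake via cellular fluorescence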
CR mimetic SO – lowers age-related superoxide in aged yeast cells | S. cerevisiae aged cells, superoxide DHE fluorescence; active compounds read low | superoxide response (% of plate mean), % at 10 µM | 330,000 tested, 0.18% active | AID 2690;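 active = superoxide response under a set limit, about three screen SD below normal, cut at about 65% in these data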;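 also: yeast aged for seven days with compound at 30 °C before DHE staining; 100% = average MFI of all compound-treated wells on the plate with controls excluded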
AHR activator – activators of human aryl hydrocarbon receptor; 320,000 tested, 2.5% active; P35869; activation, % at 5 µM; AHR-responsive luciferase reporter cells, luminescence; in the data active = activation above about 47%;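 also: 0% = vehicle wells and 100% = reference agonist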
AHR act confirm – confirmation of human aryl hydrocarbon receptor activators; shares compounds with AHR activator; human cells, AHR-responsive luciferase reporter, luminescence; activation, % at 9 µM; 2,300 tested, 87% active; AID 2845; in the data active = activation above about 49%;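 also: HepG2 hepatoma cells carrying a DRE-driven firefly luciferase reporter; 0% = vehicle wells and 100% = reference agonist wells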
PXR counter – PXR activation, counter-screen for AHR activators | shares compounds with AHR activator | cell-based PXR reporter, luciferase luminescence | activation, % at 11.6 µM | 2,300 tested, 88% active | AID 434939; in the data active = activation above about 11%;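 also: human hepatoma DPX-2 cells expressing full-length human PXR; 0% = DMSO and 100% = reference agonist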
Numbers without * were called inactive. Most compounds without a hit are left out; they make up all but 4.3% or so of the library.

Results for COCc1cc(=O)n2[nH]c(-c3cccc(Br)c3)cc2n1 ?
SR-BI DiI inh: -24; SMARCA2 activ: 4; Hep lipid drop: 8; SR-BI uptake up: 24; CR mimetic SO: 99; AHR activator: 120*; AHR act confirm: 115*; PXR counter: 13*

How did CCc1ccc2oc(-c3cc(N)cc(C)c3O)nc2c1 do in these assays?
SR-BI DiI inh: 28; SMARCA2 activ: 5; Hep lipid drop: -19; SR-BI uptake up: -28; CR mimetic SO: 113; AHR activator: 114*; AHR act confirm: 117*; PXR counter: 12*

How did CN(C)c1ccc(C(=O)NCCc2ccccc2-c2ccccc2CCC(=O)NCc2ccccc2)cc1 do in these assays?
SMARCA2 activ: -1

Results for O=C(c1c(O)c2ccccc2oc1=O)C1CCC1 ?
SR-BI DiI inh: -7; SMARCA2 activ: -1; SR-BI uptake up: 7; CR mimetic SO: 99; AHR activator: 8

How did Cc1cccc(NC(=O)C2CCCN(c3cnccn3)C2)c1 (stereo unspecified) do in these assays?
SR-BI DiI inh: 16; SMARCA2 activ: -4; Hep lipid drop: -8; SR-BI uptake up: -16; CR mimetic SO: 98; AHR activator: 88*; AHR act confirm: 70*; PXR counter: 32*

Results for COc1ccc(CCNC(=O)c2ccc(OCC(=O)N3CCOCC3)c(OC)c2)cc1 ?
SR-BI DiI inh: -2; SMARCA2 activ: -2; SR-BI uptake up: 2; CR mimetic SO: 100; AHR activator: -1

Results for O=C(COC(=O)Cn1cnc2ccccc21)Nc1cc2c(cc1Cl)C(=O)c1ccccc1C2=O ?
SR-BI DiI inh: 34; SMARCA2 activ: 5; Hep lipid drop: 7; SR-BI uptake up: -34; CR mimetic SO: 152; AHR activator: 84*; AHR act confirm: 146*; PXR counter: 27*

What do the screens show for `Cn1c(=O)n(C)c2cc(/C=N/NC(=O)c3ccncc3)ccc21`?
Hep lipid drop: 0; CR mimetic SO: 100; AHR activator: 6

Results for CC(=O)n1cc([C@H]2C=C(C(=O)NCc3ccccc3)O[C@@H](OCCCCO)C2)c2ccccc21 ?
SR-BI DiI inh: 0; SMARCA2 activ: 2; Hep lipid drop: -20; SR-BI uptake up: 0; CR mimetic SO: 99; AHR activator: 87*; AHR act confirm: 106*; PXR counter: 61*

Results for CCOC(=O)C1=C(C(=O)OCC)C2N(Cc3ccc(C#N)cc3)c3ccccc3[C@@]23C[C@@H](C(=O)OC)N(S(=O)(=O)c2cccs2)C3=N1 (stereo partly specified) ?
SMARCA2 activ: -3

What do the screens show for `N#C/C(=C(\O)c1cc(Cl)sc1Cl)c1nc2ccccc2[nH]1`?
SR-BI DiI inh: -11; SMARCA2 activ: 0; Hep lipid drop: -12; SR-BI uptake up: 11; CR mimetic SO: 136; AHR activator: 89*; AHR act confirm: 161*; PXR counter: 13*

Results for C=CCN1[C@@H](CC(C)C)COc2cc(F)ccc2S1(=O)=O ?
SMARCA2 activ: -5

How did N#Cc1c(SCC(N)=O)nsc1SCc1ccc(Cl)cc1 do in these assays?
SR-BI DiI inh: 11; SMARCA2 activ: -1; Hep lipid drop: -4; SR-BI uptake up: -11; CR mimetic SO: 115; AHR activator: 80*; AHR act confirm: 84*; PXR counter: 36*

How did N/C(=N\OC(=O)c1cc(Cl)ccc1Cl)c1ccccn1 do in these assays?
SR-BI DiI inh: -4; SMARCA2 activ: 5; Hep lipid drop: 2; SR-BI uptake up: 4; CR mimetic SO: 118; AHR activator: 122*; AHR act confirm: 64*; PXR counter: 17*

How did CC(=O)Nc1ccc(S(=O)(=O)NCC2CCN(C(=O)C(=O)c3cc4ccccc4o3)CC2)cc1 do in these assays?
SMARCA2 activ: -4

How did Cc1nc(/N=C\N(C)C)sc1C(=O)Nc1ccccc1 do in these assays?
SR-BI DiI inh: 1; SMARCA2 activ: 4; Hep lipid drop: 1; SR-BI uptake up: -1; CR mimetic SO: 105; AHR activator: 108*; AHR act confirm: 130*; PXR counter: 11*

How did Cc1ccc(NC(=O)C2OCCc3ccccc32)cc1 (stereo unspecified) do in these assays?
SR-BI DiI inh: 9; SMARCA2 activ: 0; Hep lipid drop: -4; SR-BI uptake up: -9; CR mimetic SO: 86; AHR activator: 118*; AHR act confirm: 104*; PXR counter: 64*

Results for Cc1cc(SCC(=O)c2cccs2)nc2ccccc12 ?
SR-BI DiI inh: -4; SMARCA2 activ: 7; Hep lipid drop: 13; SR-BI uptake up: 4; CR mimetic SO: 86; AHR activator: 99*; AHR act confirm: 103*; PXR counter: 155*

How did Cc1ccc(C)n1-c1ccccc1N do in these assays?
Hep lipid drop: -36; CR mimetic SO: 111; AHR activator: 2

What do the screens show for `Cc1ccc2nc(N/N=C/c3ccco3)cc(C)c2c1`?
SR-BI DiI inh: -20; SMARCA2 activ: 4; Hep lipid drop: 16; SR-BI uptake up: 20; CR mimetic SO: 100; AHR activator: 121*; AHR act confirm: 177*; PXR counter: 23*

Results for COc1ccc(NC(=O)Nc2ccc(F)cc2)c(C)c1 ?
SR-BI DiI inh: -8; SMARCA2 activ: -3; Hep lipid drop: -4; SR-BI uptake up: 8; CR mimetic SO: 88; AHR activator: 111*; AHR act confirm: 11; PXR counter: 25*

Results for Cc1cn2c(N)c(/C=C3\C=Nc4ccccc43)c(=O)nc2s1 ?
SMARCA2 activ: 0; Hep lipid drop: 0; CR mimetic SO: 91; AHR activator: 111*; AHR act confirm: 116*; PXR counter: 20*

What do the screens show for `Cc1ccccc1N1CCN(C(=O)COc2cc(=O)n(C)c3ccccc23)CC1`?
SMARCA2 activ: 1

Results for COc1ccc(S[C@]2(C(=O)N3CCCC3)CC(=O)N(S(=O)(=O)c3ccc(F)cc3)[C@@H]2c2ccc(OC)cc2)cc1 ?
SMARCA2 activ: -4

Results for O=C(N[C@@H](Cc1cccnc1)C(=O)N1CCC[C@H]1C(=O)NC1CCCC1)C1CC1 ?
SMARCA2 activ: 0
